Results gathered from unrelated publications.
Compare with care: the assays were run in different laboratories.
Cell line: A549
Observed: cell growth or viability

SMILES | method | tested at | time | endpoint | value
O=C(Nc1ccc(Cl)cc1)Nc1ccc(-c2cn(Cc3ccc(Br)cc3)nn2)cc1 | CCK-8 | 50 µM | 72 h | viability | 78.8%
CCCCCCCCCCCCCCCCCCOc1cccc(CC(=O)OCC[N+]2(C)CCCC2)c1 | SRB | 10 µM |  | inhibition | 13.9%
Cc1ccccc1Cn1cc(-c2cccc(NC(=O)Nc3ccc(F)cc3)c2)nn1 | CCK-8 | 50 µM | 72 h | viability | 175%
NCC(=O)Nc1ccccc1/N=c1\cc(-c2ccc3c(c2)OCO3)oc2c([N+](=O)[O-])cccc12 | CCK-8 | 1 µM |  | inhibition | -2.29%
COc1ccc(NC(=O)Nc2cccc(-c3cn(Cc4ccc(Br)cc4)nn3)c2)cc1 | CCK-8 | 50 µM | 72 h | viability | 271%
O=C(Nc1ccc(-c2cn(Cc3ccc(Cl)cc3)nn2)cc1)Nc1ccccc1Br | CCK-8 | 50 µM | 72 h | viability | 107%
C[C@H](N)C(=O)Nc1ccccc1/N=c1\cc(-c2ccc3c(c2)OCCO3)oc2c([N+](=O)[O-])cccc12 | CCK-8 | 1 µM |  | inhibition | 0.38%
O=C(NCc1cn(Cc2ccc(Cl)cc2)nn1)Nc1ccccc1Br | CCK-8 | 50 µM | 72 h | viability | 86.1%
COCCC(=O)Nc1ccccc1/N=c1\cc(-c2ccc3nc(N)oc3c2)oc2ccccc12 | CCK-8 | 1 µM |  | inhibition | -0.65%
CCCCCCCCCCCCCCCCCCOc1ccccc1CC(=O)OCCC[N+](C)(C)C | SRB | 10 µM |  | inhibition | 45.8%
CCNc1nc2ccc(-c3c/c(=N\c4ccccc4NC(=O)CCN)c4ccccc4o3)cc2o1 | CCK-8 | 1 µM |  | inhibition | 14.1%
COc1ccc(NC(=O)Nc2ccc(-c3cn(Cc4ccc(Cl)cc4)nn3)cc2)cc1 | CCK-8 | 20 µM | 72 h | viability | 102%
O=C(Nc1cccc(-c2cn(Cc3ccc(Br)cc3)nn2)c1)Nc1ccccc1Br | CCK-8 | 50 µM | 72 h | viability | 70.9%
C[C@H](N)C(=O)Nc1ccccc1/N=c1\cc(-c2ccc3c(c2)OCO3)oc2ccccc12 | CCK-8 | 1 µM |  | inhibition | -2.13%
COc1ccc(NC(=O)Nc2cccc(-c3cn(Cc4ccc(Cl)cc4)nn3)c2)cc1 | CCK-8 | 20 µM | 72 h | viability | 147%
O=C(Nc1cccc(-c2cn(Cc3ccc(Cl)cc3)nn2)c1)Nc1ccccc1Br | CCK-8 | 50 µM | 72 h | viability | 149%
COc1ccc2/c(=N/c3ccccc3NC(=O)[C@@H](N)C(C)(C)C)cc(-c3ccc4c(c3)OCCO4)oc2c1 | CCK-8 | 1 µM |  | inhibition | 6.77%
COc1ccc(NC(=O)Nc2cccc(-c3cn(Cc4ccc(C)cc4)nn3)c2)cc1 | CCK-8 | 20 µM | 72 h | viability | 146%
